Active and inactive are the calls of the source. No cut-off for these calls is given here.
Legend:
[1] = target: T1, Peroxisome proliferator-activated receptor gamma (Homo sapiens, UniProt P37231); experiment: Agonist activity at PPARgamma (unknown origin) expressed in HEK293T cells incubated for 14 to 16 hrs under irradiation by hybrid Gal4 reporter gene assay; format: cell-based
T1 sequence (P37231 whole entry): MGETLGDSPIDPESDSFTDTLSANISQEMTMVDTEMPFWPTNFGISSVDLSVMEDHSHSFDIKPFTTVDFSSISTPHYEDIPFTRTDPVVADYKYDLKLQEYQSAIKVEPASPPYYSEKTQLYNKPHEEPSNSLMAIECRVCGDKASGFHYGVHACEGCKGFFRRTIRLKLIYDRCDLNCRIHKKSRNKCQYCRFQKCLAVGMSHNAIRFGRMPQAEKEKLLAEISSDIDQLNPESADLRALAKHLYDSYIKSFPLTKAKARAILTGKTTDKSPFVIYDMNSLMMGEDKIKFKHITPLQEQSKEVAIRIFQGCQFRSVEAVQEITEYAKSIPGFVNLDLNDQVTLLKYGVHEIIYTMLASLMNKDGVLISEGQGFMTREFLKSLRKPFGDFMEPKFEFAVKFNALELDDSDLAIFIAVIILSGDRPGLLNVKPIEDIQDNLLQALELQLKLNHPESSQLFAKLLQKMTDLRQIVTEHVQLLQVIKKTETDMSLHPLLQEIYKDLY

[2] = target: T2, Peroxisome proliferator-activated receptor alpha (Homo sapiens) (UniProt Q07869); experiment: Agonist activity at PPARalpha (unknown origin) expressed in HEK293T cells at 10 uM incubated for 14 to 16 hrs under irradiation by hybrid Gal4 reporter gene assay; format: cell-based; details: time hrs 14-16
T2 sequence (whole entry): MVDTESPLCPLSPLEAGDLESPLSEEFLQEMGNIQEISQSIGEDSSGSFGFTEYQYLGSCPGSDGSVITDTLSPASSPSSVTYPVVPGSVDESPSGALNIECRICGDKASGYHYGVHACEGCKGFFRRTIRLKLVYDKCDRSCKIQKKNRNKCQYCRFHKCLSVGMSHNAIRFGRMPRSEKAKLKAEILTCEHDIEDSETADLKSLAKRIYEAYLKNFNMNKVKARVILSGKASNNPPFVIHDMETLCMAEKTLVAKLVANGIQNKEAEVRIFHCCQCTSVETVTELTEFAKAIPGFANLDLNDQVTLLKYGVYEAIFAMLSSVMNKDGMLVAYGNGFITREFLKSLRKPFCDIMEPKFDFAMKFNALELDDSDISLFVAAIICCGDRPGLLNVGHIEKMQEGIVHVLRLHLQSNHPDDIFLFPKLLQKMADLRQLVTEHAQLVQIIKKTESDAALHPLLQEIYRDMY
How it was run: (§1)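 HEK293T cells transfected (Lipofectamine LTX) with Gal4 fusion of human PPARα or PPARδ hinge region + LBD, pFR-Luc reporter and pRL-SV40; compound added in Opti-MEM with 0.1% DMSO 5 h post-transfection, 14–16 h incubation. Dual-Glo luciferase; firefly/Renilla ratio gives RLU, fold activation vs DMSO control. Duplicates, ≥2 independent repeats.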

[3] = target: T3, Peroxisome proliferator-activated receptor gamma (Homo sapiens) (UniProt P37231); experiment: Agonist activity at PPARgamma (unknown origin) expressed in HEK293T cells at 10 uM incubated for 14 to 16 hrs under irradiation by hybrid Gal4 reporter gene assay; format: cell-based; details: time hrs 14-16
T3 sequence (whole entry): T1 sequence (P37231 whole entry)
How it was run: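 Gal4 hybrid reporter: HEK293T cells transiently co-transfected with Gal4–human PPARγ hinge+LBD fusion, Gal4-responsive firefly luciferase reporter and Renilla normalisation plasmid. Compound added 5 h post-transfection in Opti-MEM, 0.1% DMSO final; 14–16 h incubation. Dual-Glo read-out, firefly/Renilla ratio, fold over DMSO control. Technical duplicates, at least two independent repeats.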

[4] = target: T4, Peroxisome proliferator-activated receptor delta (Homo sapiens) (UniProt Q03181); experiment: Agonist activity at PPARdelta (unknown origin) expressed in HEK293T cells at 10 uM incubated for 14 to 16 hrs under irradiation by hybrid Gal4 reporter gene assay; format: cell-based; details: time hrs 14-16; how it was run: as §1
T4 sequence (whole entry): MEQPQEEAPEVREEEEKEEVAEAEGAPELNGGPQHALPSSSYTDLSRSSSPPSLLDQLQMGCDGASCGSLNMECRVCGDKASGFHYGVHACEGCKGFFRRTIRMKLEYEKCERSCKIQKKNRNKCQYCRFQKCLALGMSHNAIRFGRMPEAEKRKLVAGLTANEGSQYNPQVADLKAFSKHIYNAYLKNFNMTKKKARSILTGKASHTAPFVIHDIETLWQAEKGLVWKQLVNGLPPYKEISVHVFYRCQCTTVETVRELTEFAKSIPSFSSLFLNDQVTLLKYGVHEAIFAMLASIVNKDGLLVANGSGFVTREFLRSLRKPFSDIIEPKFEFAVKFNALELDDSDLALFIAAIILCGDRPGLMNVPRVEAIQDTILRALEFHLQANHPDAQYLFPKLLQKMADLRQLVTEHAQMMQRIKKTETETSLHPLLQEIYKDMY

[5] = target: T3, Peroxisome proliferator-activated receptor gamma (Homo sapiens); experiment: Agonist activity at PPARy in human HepG2 cells transfected with human PPRE incubated for 14 to 16 hrs using pre-irradiated compound by firefly luciferase reporter gene assay relative to control; format: cell-based; details: filed as agonist, time hrs 14-16
How it was run: (§2)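 HepG2 cells on collagen-coated wells, transfected (Lipofectamine 3000) with PPRE1-pGL3 (human full-length PPRE driving firefly luciferase) plus pRL-SV40; endogenous PPARγ/RXR, no overexpression. Compound in Opti-MEM, 0.1% DMSO, 14–16 h; cis state held by 75 ms 370 nm pulses every 15 s. Firefly/Renilla normalised, fold activation over DMSO control; rosiglitazone reference.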

[6] = target: T1, Peroxisome proliferator-activated receptor gamma; experiment: Agonist activity at PPARy in human HepG2 cells transfected with human PPRE incubated for 14 to 16 hrs using pre-irradiated compound by firefly luciferase reporter gene assay; format: cell-based; how it was run: as §2
[7] = target: T1, Peroxisome proliferator-activated receptor gamma; experiment: (§3) Binding affinity to recombinant PPARy LBD (unknown origin) expressed in Escherichia coli BL21 DE3 using pre-irradiated compound by ITC assay
How it was run: (§4)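 ITC at 25 °C: 300 µM compound, pre-irradiated 5 min at 365 nm, titrated into 64 µM His-tag-cleaved PPARγ LBD (aa 234–505, E. coli BL21 DE3 with GroEL/ES, IMAC plus gel filtration) in 25 mM HEPES pH 7.5, 150 mM KF, 5 mM DTT, 10% glycerol, 1% DMSO. 31 injections (1.0 then 2.5 µL), 300 s apart, 75 rpm; buffer control.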

[8] = target: T3, Peroxisome proliferator-activated receptor gamma (Homo sapiens); experiment: Agonist activity at PPARy in human HepG2 cells transfected with human PPRE at 10 uM incubated for 14 to 16 hrs using pre-irradiated compound by firefly luciferase reporter gene assay; format: cell-based; details: filed as agonist, time hrs 14-16; how it was run: as §2
[9] = target: T3, Peroxisome proliferator-activated receptor gamma (Homo sapiens); experiment: as §3; how it was run: as §4

SMILES	EC50 [1]	Activity [4]	further results
O=C1NC(=O)C(Cc2ccc(/N=N/c3ccc(Cl)cc3)cc2)S1 (centres undefined)	2.9 µM	–	–
O=C1NC(=S)NC(=O)C1=Cc1ccc(/N=N/c2ccccc2)cc1	–	inactive	Activity [2]: inactive; Activity [3]: inactive
O=C1NC(=O)C(Cc2ccc(/N=N/c3ccccc3)cc2)S1 (centres undefined)	2.2 µM	inactive	–
O=C1NC(=O)C(Cc2ccc(/N=N/c3ccc(C(F)(F)F)cc3)cc2)S1 (centres undefined)	2.2 µM	–	–
O=C1NC(=O)C(Cc2ccc(/N=N\c3ccccc3)cc2)S1 (centres undefined)	6.3 µM	–	–
O=C1NC(=O)C(Cc2ccc(/N=N\c3ccc(C(F)(F)F)cc3)cc2)S1 (centres undefined)	6.5 µM	–	–
Cc1ccccc1-c1ccc(/N=N\c2ccc(CC3SC(=O)NC3=O)cc2)cc1 (centres undefined)	6.4 µM	–	fold change (FC) [5]: 2.4; EC50 [6]: 0.9 µM; Kd [7]: 9.3 µM
O=C(c1ccccc1)c1ccccc1N[C@@H](Cc1ccc(/N=N/c2ccccc2)cc1)C(=O)O	–	inactive	Activity [2]: inactive
O=C1NC(=O)C(Cc2ccc(/N=N\c3ccc(Cl)cc3)cc2)S1 (centres undefined)	7 µM	–	–
Cc1ccccc1-c1ccc(/N=N/c2ccc(CC3SC(=O)NC3=O)cc2)cc1 (centres undefined)	2.8 µM	–	Activity [8]: Active; Activity [9]: inactive

From ChEMBL document CHEMBL4665790, “Photohormones Enable Optical Control of the Peroxisome Proliferator-Activated Receptor γ (PPARγ)” (J Med Chem, 2020)
